Experimental data from ChEMBL document CHEMBL1221207, “Expanding the promiscuity of a natural-product glycosyltransferase by directed evolution” (Nat Chem Biol, 2007).
Where a chain is given by its changes, count along the chain named. In names and notes the source's numbering stands.

B1: Oleandomycin glycosyltransferase (Streptomyces antibioticus), Q53685 (protein)
chain: MTTQTTPAHIAMFSIAAHGHVNPSLEVIRELVARGHRVTYAIPPVFADKVAATGPRPVLYHSTLPGPDADPEAWGSTLLDNRRTFLNDAIQALPQLADAYADDIPDLVLHDITSYPARVLARRWGVPAVSLSPNLVAWKGYEEEVAEPMWREPRQTERGRAYYARFEAWLKENGITEHPDTFASHPPRSLVLIPKALQPHADRVDEDVYTFVGACQGDRAEEGGWQRPAGAEKVVLVSLGSAFTKQPAFYRECVRAFGNLPGWHLVLQIGRKVTPAELGELPDNVEVHDWVPQLAILRQADLFVTHAGAGGSQEGLATATPMIAVPQAVDQFGNADMLQGLGVARKLATEEATADLLRETALALVDDPEVARRLRRIQAEMAQEGGTRRAADLIEAELPARHERQEPVGDRPNVGDRPAGVRSDRQRSAL
B2: Oleandomycin glycosyltransferase (Streptomyces antibioticus), Q53685 P67T,S132F,A242V (protein)
chain: B1 chain with P67T, S132F, A242V

Legend:
[1] = system: T1, Oleandomycin glycosyltransferase (Streptomyces antibioticus), Q53685 [A242V]; test: Activity of Streptomyces antibioticus OleD A242V mutant assessed as as rate of glucoside formation measured as nanomoles of product formed per minute per mg of enzyme
T1 sequence (whole entry): B1 chain with A242V

[2] = system: T2, Oleandomycin glycosyltransferase (Streptomyces antibioticus), Q53685 [P67T]; test: Activity of Streptomyces antibioticus OleD P67T mutant assessed as as rate of glucoside formation measured as nanomoles of product formed per minute per mg of enzyme
T2 sequence (whole entry): B1 chain with P67T

[3] = molecular target: T3, Oleandomycin glycosyltransferase (Streptomyces antibioticus) (UniProt Q53685); test: Activity of Streptomyces antibioticus OleD […] mutant assessed as as rate of glucoside formation measured as nanomoles of product formed per minute per mg of enzyme
T3 sequence (whole entry): B1 chain

[4] = system: T4, Oleandomycin glycosyltransferase (Streptomyces antibioticus), Q53685 [P67T,S132F,A242V]; test: Activity of Streptomyces antibioticus OleD P67T/S132F/A242V mutant assessed as as rate of glucoside formation measured as nanomoles of product formed per minute per mg of enzyme
T4 sequence (whole entry): B1 chain with P67T, S132F, A242V

[5] = molecular target: T3, Oleandomycin glycosyltransferase (Streptomyces antibioticus); test: Activity at Streptomyces antibioticus wild-type OleD assessed as as rate of glucoside formation measured as nanomoles of product formed per minute per mg of enzyme
[6] = substrate: Cc1cc(=O)oc2cc(O)ccc12; test: Ratio of Kcat to Km for Streptomyces antibioticus wild-type OleD assessed as as rate of glucoside formation at 10 mM using varying NDP sugar UDP-glucose concentration by enzyme kinetics assay
Method in brief: (§1)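 Steady-state kinetics of wild-type OleD glucosylating the acceptor 4-methylumbelliferone to its 7-O-glucoside, with the acceptor fixed at 10 mM and donor UDP-glucose as the variable substrate. Apparent donor kinetic parameters were taken from the rate versus UDP-glucose concentration data.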

[7] = substrate: Cc1cc(=O)oc2cc(O)ccc12; test: Activity of Streptomyces antibioticus wild-type OleD assessed as as rate of glucoside formation at 10 mM using varying NDP sugar UDP-glucose concentration by enzyme kinetics assay; method in brief: as §1
[8] = substrate: Cc1cc(=O)oc2cc(O)ccc12; test: Ratio of Kcat to Km for Streptomyces antibioticus wild-type OleD assessed as as rate of glucoside formation using varying compound concentration by enzyme kinetics assay
Method in brief: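 Wild-type OleD steady-state kinetics with 4-methylumbelliferone as the variable acceptor, up to 10 mM (its solubility limit in water/DMSO), and UDP-glucose as donor. Read-out was the rate of glucoside formation. kcat/Km was obtained by linear regression of rate against acceptor concentration.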

[9] = substrate: Cc1cc(=O)oc2cc(O)ccc12; test: Ratio of Kcat to Km for Streptomyces antibioticus OleD P67T/S132F/A242V mutant assessed as as rate of glucoside formation using varying compound concentration by enzyme kinetics assay
Method in brief: (§2)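 Steady-state kinetics with the acceptor 4-methylumbelliferone as the variable substrate and UDP-Glc as donor. The acceptor limit was its solubility in water/DMSO, 10 mM. Apparent Km and kcat were derived from the saturation curve.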

[10] = substrate: Cc1cc(=O)oc2cc(O)ccc12; test: Activity of Streptomyces antibioticus OleD P67T/S132F/A242V mutant assessed as rate of glucoside formation at 10 mM using varying NDP sugar UDP-glucose concentration by enzyme kinetics assay
Method in brief: (§3)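 Steady-state kinetics with donor UDP-Glc varied at a fixed concentration of the acceptor 4-methylumbelliferone. The result was reported as an apparent donor Km, with kcat from the same analysis.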

[11] = substrate: Cc1cc(=O)oc2cc(O)ccc12; test: Activity of Streptomyces antibioticus OleD P67T/S132F/A242V mutant assessed as as rate of glucoside formation using varying compound concentration by enzyme kinetics assay; method in brief: as §2
[12] = substrate: Cc1cc(=O)oc2cc(O)ccc12; test: Ratio of Kcat to Km for Streptomyces antibioticus OleD P67T/S132F/A242V mutant assessed as rate of glucoside formation at 10 mM using varying NDP sugar UDP-glucose concentration by enzyme kinetics assay; method in brief: as §3

Molecule	Activity [1] [nmol/min]	Activity [2] [nmol/min]	Activity [3] [nmol/min]	Activity [4] [nmol/min]	Activity [5] [nmol/min]	other results
O=C(O)c1cc2ccc(O)cc2oc1=O	0.01	0.022	0.022	0.62	0.01	
O=C(O)Cc1cc(=O)oc2cc(O)ccc12	0.16	0.22	0.08	3.6		
CO[C@H]1C[C@H](O[C@H]2[C@H](C)[C@@H](O[C@@H]3O[C@H](C)C[C@H](N(C)C)[C@H]3O)[C@@H](C)C[C@@]3(CO3)C(=O)[C@H](C)[C@@H](O)[C@@H](C)[C@@H](C)OC(=O)[C@@H]2C)O[C@@H](C)[C@@H]1O	70	200	1490	13	700	
O=c1c(-c2ccc(O)cc2)coc2cc(O)ccc12	8.5	16	5.5	24	4.2	
O=c1c(O)c(-c2ccc(O)cc2)oc2cc(O)cc(O)c12	15.3	99.9	23	28	13.2	
O=c1c(-c2ccc(O)cc2)coc2cc(O)cc(O)c12	14.1	28.8	8.8	26	3.4	
CC(C)=CCc1cc(C(=O)Nc2c(O)c3ccc(O)c(C)c3oc2=O)ccc1O	0.33	0.65	0.49	1.14	0.24	
B1						kcat/Km [6]: 28.8 M⁻¹ s⁻¹; Km [7]: 300 µM; kcat [7]: 0.00867 s⁻¹; kcat/Km [8]: 3 M⁻¹ s⁻¹
B2						kcat/Km [9]: 177 M⁻¹ s⁻¹; Km [10]: 0.03 min⁻¹; kcat [10]: 0.0215 s⁻¹; Km [11]: 140 µM; kcat [11]: 0.0247 s⁻¹; kcat/Km [12]: 717 M⁻¹ s⁻¹
